{"data": "Measurements gathered from unrelated publications", "CDK4 with cyclin D1": "Cyclin-dependent kinase 4, with cyclin D1 (CDK4, Homo sapiens, UniProt P11802)", "CDK4 with cyclin D3": "Cyclin-dependent kinase 4, with cyclin D3 (CDK4, Homo sapiens, UniProt P11802)", "CDK4": "Cyclin-dependent kinase 4 (CDK4, Homo sapiens, UniProt P11802)", "note": "Compare with care: the assays were run in different laboratories."}
{"SMILES": "COc1cc2c(cc1OC)-c1[nH]nc(Nc3cccc(F)c3)c1C2", "target": "CDK4 with cyclin D1", "read-out": "cell-free assay", "tested at": "0.5 µM", "endpoint": "remaining signal", "result": "93.9%"}
{"SMILES": "CCCCN(CCCC)C(=O)CN1C[C@@H](c2cc(OC)c3c(c2)OCO3)[C@H](C(=O)O)[C@H]1CC(C)(C)CCC", "target": "CDK4 with cyclin D3", "read-out": "cell-free assay", "technique": "competition with immobilised ligand", "tested at": "1 µM", "endpoint": "remaining binding", "result": "92.7%"}
{"SMILES": "Oc1cccc(-c2nc(N3CCOCC3)c3oc4ncccc4c3n2)c1", "target": "CDK4 with cyclin D3", "read-out": "cell-free assay", "tested at": "0.5 µM", "endpoint": "remaining signal", "result": "92.5%"}
{"SMILES": "O=C(Nc1cnn(-c2csc(C(=O)NC3COC3)c2)c1)Nc1ccccc1Cl", "target": "CDK4 with cyclin D3", "read-out": "enzyme activity", "mode": "inhibitor", "tested at": "5 µM", "endpoint": "remaining activity", "result": "98.2%"}
{"SMILES": "CC(C)(C)c1nc2c(s1)c1nc(N)ncc1c1ccc(NS(=O)(=O)c3c(F)cccc3F)c(F)c12", "target": "CDK4 with cyclin D3", "read-out": "enzyme activity", "mode": "inhibitor", "technique": "radiometric", "tested at": "1 µM", "endpoint": "remaining activity", "result": "100%"}
{"SMILES": "C[C@H]1CCN(c2nccc(-c3cnn4ncccc34)n2)C1", "target": "CDK4 with cyclin D1", "read-out": "binding", "tested at": "1 µM", "endpoint": "remaining binding", "result": "80%"}
{"SMILES": "COc1ccc(OC)c2c(=S)c3ccccc3[nH]c12", "target": "CDK4 with cyclin D3", "read-out": "cell-free assay", "tested at": "0.5 µM", "endpoint": "remaining signal", "result": "95.5%"}
{"SMILES": "COc1ccc(C(=O)[C@H]2Cc3c(cc([N+](=O)[O-])cc3[N+](=O)[O-])[C@H](O)[C@]23C(=O)Nc2ccccc23)cc1", "target": "CDK4", "read-out": "cell-free assay", "mode": "inhibitor", "technique": "TR-FRET", "tested at": "1 µM", "endpoint": "inhibition", "result": "18.4%"}
{"SMILES": "Nc1ncnc2occ(-c3ccc(NC(=O)Nc4cc(C(F)(F)F)ccc4F)cc3)c12", "target": "CDK4 with cyclin D3", "read-out": "cell-free assay", "mode": "inhibitor", "tested at": "20 µM", "endpoint": "remaining signal", "result": "51%"}
{"SMILES": "CO[C@@H](C)c1c(Nc2ccc([C@H](N(C)C(=O)C3CCS(=O)(=O)CC3)C(F)(F)F)cc2)cnc2cc(Cl)nn12", "target": "CDK4 with cyclin D1", "read-out": "cell-free assay", "technique": "competition with immobilised ligand", "tested at": "1 µM", "endpoint": "remaining binding", "result": "100%"}
{"SMILES": "CC(C)(O)[C@H]1CC[C@H](Nc2ccc3ncc(-c4cccc(C(F)(F)F)c4)n3n2)CC1", "target": "CDK4 with cyclin D3", "read-out": "enzyme activity", "mode": "inhibitor", "tested at": "1 µM", "endpoint": "remaining activity", "result": "106%"}
{"SMILES": "CN1CCN(c2cnc3c(C4CCN(C(=O)c5ccc(OC(F)(F)F)cc5N)CC4)ncnc3c2)CC1", "target": "CDK4", "read-out": "cell-free assay", "technique": "competition with immobilised ligand", "tested at": "1 µM", "endpoint": "remaining binding", "result": "100%"}
{"SMILES": "CN(CCCC(F)(F)F)c1nccc(-c2cnn3ncccc23)n1", "target": "CDK4 with cyclin D3", "read-out": "binding", "tested at": "1 µM", "endpoint": "remaining binding", "result": "100%"}
{"SMILES": "CC1=C(C#N)C(c2ccc3c(c2)c(NC(=O)c2ccccc2C)nn3C)C(C#N)=C(C)N1", "target": "CDK4 with cyclin D3", "read-out": "cell-free assay", "technique": "competition with immobilised ligand", "tested at": "1 µM", "endpoint": "remaining binding", "result": "79%"}
{"SMILES": "O=C(c1ccccc1)[C@H]1Cc2c(cc([N+](=O)[O-])cc2[N+](=O)[O-])[C@H](O)[C@]12C(=O)Nc1ccccc12", "target": "CDK4", "read-out": "cell-free assay", "mode": "inhibitor", "technique": "TR-FRET", "tested at": "1 µM", "endpoint": "inhibition", "result": "30.8%"}
{"SMILES": "CN(C)c1ncnc(-c2ccc3nc(Nc4cc(CN5CCN(C(=O)CC(F)(F)F)CC5)ccn4)[nH]c3c2)c1Cl", "target": "CDK4", "read-out": "cell-free assay", "technique": "competition with immobilised ligand", "tested at": "1 µM", "endpoint": "remaining binding", "result": "83%"}
{"SMILES": "CC1CCCN1c1nccc(-c2cnn3ncccc23)n1 (stereo not shown)", "target": "CDK4 with cyclin D1", "read-out": "binding", "tested at": "1 µM", "endpoint": "remaining binding", "result": "100%"}
{"SMILES": "O=C(Nc1cnc(Oc2ccc(F)cc2)nc1)N1CCc2ncccc2[C@@H]1c1ccc(F)cc1", "target": "CDK4 with cyclin D1", "read-out": "cell-free assay", "technique": "competition with immobilised ligand", "tested at": "1 µM", "endpoint": "remaining binding", "result": "100%"}
{"SMILES": "CN1CC(Oc2cnc(C#N)cc2-c2ccn3nc(NC(=O)C4CC4)cc3c2)C1", "target": "CDK4 with cyclin D3", "read-out": "enzyme activity", "mode": "inhibitor", "tested at": "1 µM", "endpoint": "inhibition", "result": "-9%"}
